Data set [1] is described as follows: Cytotoxicity against mock-infected human MT4 cells by MTT assay. It is filed as cell-based. The method in brief:
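Mock-infected MT-4 cells (6 × 10⁵ cells/mL) were run in parallel with the infected wells, with serial fivefold compound dilutions in triplicate. After 5 days, viability was read by MTT at 540 and 690 nm, using the median OD of three wells. CC50 is the concentration that reduces OD540 of mock-infected controls by 50%.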
Background: Tetrazolium assays rely on reduction of a dye to a coloured formazan, in cell work by metabolically active cells.

The test system of data set [2] is Human immunodeficiency virus 2. Briefly: Antiviral activity against HIV-2 ROD infected human MT4 cells assessed as inhibition in viral syncytium formation by MTT assay. It is filed as functional, organism-based. Conditions: Human immunodeficiency virus 2, ISOLATE ROD. Summed up: (§1)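 MT-4 cells (6 × 10⁵ cells/mL) infected with HIV-1 IIIB or HIV-2 ROD stock at 100–300 CCID50, with serial fivefold compound dilutions in triplicate wells. After 5 days, viability was read by MTT reduction at 540 and 690 nm, using the median OD of three wells. EC50 is the concentration giving 50% inhibition of virus-induced syncytium formation.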

Data set [3] deals with Human immunodeficiency virus 1. Kind of data set: Antiviral activity against HIV-1 RES056 harboring RT K103N/Y181C mutant gene infected human MT4 cells assessed as inhibition in viral syncytium formation by MTT assay. It is filed as functional, organism-based. As to conditions: Human immunodeficiency virus 1, RES056, MT4. Summed up:
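MT-4 cells infected with double-mutant RT (K103N/Y181C) HIV-1 RES056; compounds added as serial fivefold dilutions in triplicate wells with mock-infected parallels. Cells at 6 × 10⁵ cells/mL. Viability read by MTT after five days at 540 and 690 nm, median OD of three wells. EC50 is the concentration inhibiting virus-induced syncytium formation by 50%.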

The subject of data set [4] is Human immunodeficiency virus 1. Briefly: Antiviral activity against HIV-1 3B infected human MT4 cells assessed as inhibition in viral syncytium formation by MTT assay. As to conditions: Human immunodeficiency virus 1, 3B. It is filed as functional, organism-based. The method in brief:
as §1

Data set [5] can be described thus: Selectivity index, ratio of CC50 for human MT4 cells to EC50 for HIV-1 3B. Conditions: read-out: Ratio CC50/EC50. It is filed as toxicity, cell-based. The method in brief:
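SI is the ratio CC50/EC50, both taken from parallel 5-day MTT assays in MT-4 cells. CC50 comes from mock-infected cells and EC50 from HIV-1 IIIB-infected cells.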

Data set [6] deals with Human immunodeficiency virus type 1 reverse transcriptase (Human immunodeficiency virus 1, UniProt Q72547). Briefly: Inhibition of recombinant HIV-1 RT assessed as inhibition of biotin-dUTP incorporation by colorimetric analysis. The method in brief:
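Highly purified recombinant HIV-1 RT was used with a […] homopolymer template primer. Nucleotides were linked to a microtiter plate, and incorporated biotin-dUTP was detected colorimetrically. IC50 is the concentration inhibiting biotin-dUTP incorporation by 50%.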

20 compounds from ChEMBL document CHEMBL2086251, “Arylazolyl(azinyl)thioacetanilides. Part 10: design, synthesis and biological evaluation of novel substituted imidazopyridinylthioacetanilides as potent HIV-1 inhibitors” (Bioorg Med Chem, 2012) can be followed below.

A word on the CC50: it is the concentration that lowers cell viability or growth by half. What is called EC50 is the concentration giving half of the maximal effect. Broadly, the IC50 is the concentration that gives 50% inhibition.

Each structure is given as a SMILES string. Some results are limits rather than exact numbers.

With `Cc1cc(C)c(-n2c(SCC(=O)Nc3ccc(S(N)(=O)=O)cc3Br)nc3cccnc32)c(C)c1`, in data set [1], the half-maximal cytotoxic concentration (CC50) is 22 µM. Also, the results for the concentration giving a half-maximal response (EC50) in data set [2], in data set [3] and in data set [4] were over 22 µM, over 22 µM and 0.75 µM, respectively. For the same compound, the selectivity ratio in data set [5] was 30.

`Cc1cc(C)c(-n2c(SCC(=O)Nc3ccc([N+](=O)[O-])cc3Cl)nc3cnccc32)c(C)c1` returned a cytotoxic concentration (CC50) in data set [1] of 29 µM. For the same compound, the 50% effective concentration (EC50) in data set [2] is over 29 µM; in data set [3] it was over 29 µM; in data set [4], 1.4 µM. The selectivity ratio in data set [5] came to 20.

As for `Cc1ccnc2c1NC(=O)c1cccnc1N2C1CC1` [NEVIRAPINE], the CC50 in data set [1] was over 15 µM. In data set [3], the EC50 is over 15 µM. Also, the selectivity ratio in data set [5] is over 75.

For `Cc1cc(C)c(-n2c(SCC(=O)Nc3ccc(S(N)(=O)=O)cc3Br)nc3cnccc32)c(C)c1`, the CC50 in data set [1] came out at 9.7 µM. Also, the half-maximal effective concentration (EC50) in data set [2] was over 9.7 µM; in data set [3], over 9.7 µM; in data set [4], 0.21 µM. In data set [6], the half-inhibitory concentration (IC50) amounted to 4.4 µM. Moreover, the selectivity ratio in data set [5] was determined as 46.

In turn, `Cc1cc(C)c(-n2c(SCC(=O)Nc3ccccc3Br)nc3cnccc32)c(C)c1` returned a CC50 in data set [1] of 22 µM. The concentration for a half-maximal effect (EC50) is over 22 µM in data set [2], over 22 µM in data set [3] and 5.2 µM in data set [4]. Further, the selectivity ratio in data set [5] came to 4.

Consider `CC(C)Nc1cccnc1N1CCN(C(=O)c2cc3cc(NS(C)(=O)=O)ccc3[nH]2)CC1` [DELAVIRDINE], for which the CC50 in data set [1] was over 36 µM. Moreover, the EC50 in data set [3] is over 36.2 µM. Moreover, the selectivity ratio in data set [5] is over 1030.

Turning to `Cc1cc(C)c(-n2c(SCC(=O)Nc3ccccc3[N+](=O)[O-])nc3cnccc32)c(C)c1`, the CC50 in data set [1] is 9.9 µM. Moreover, the figures for the half-maximal effective concentration (EC50) in data set [2], in data set [3] and in data set [4] were over 9.9 µM, over 9.9 µM and 5.7 µM, respectively. In addition, in data set [5], the selectivity ratio is 2.

In turn, `CCOC(=O)c1ccc(NC(=O)CSc2nc3cnccc3n2-c2c(C)cc(C)cc2C)c(Br)c1` registered a CC50 in data set [1] of 22 µM. For the same compound, the EC50 in data set [2] is over 22 µM; in data set [3], over 22 µM; in data set [4] it was 4.7 µM. Moreover, the selectivity ratio in data set [5] was determined as 5.

Turning to `CC(=O)c1ccc(NC(=O)CSc2nc3cnccc3n2-c2c(C)cc(C)cc2C)c(Br)c1`, the CC50 in data set [1] amounted to 61 µM. The EC50 is over 61 µM in data set [2], over 61 µM in data set [3] and 0.99 µM in data set [4]. The selectivity ratio in data set [5] is 61.

In data set [1], `CC(=O)c1ccc(NC(=O)CSc2nc3cccnc3n2-c2c(C)cc(C)cc2C)c(Br)c1` showed a 50% cytotoxic concentration (CC50) of 46 µM. Also, the EC50 in data set [2] was over 46 µM; in data set [3] it was over 46 µM; in data set [4] it was 3.6 µM. In addition, the selectivity ratio in data set [5] was 13.

As to `Cc1cn([C@H]2C[C@H](N=[N+]=[N-])[C@@H](CO)O2)c(=O)[nH]c1=O` [ZIDOVUDINE], the cytotoxic concentration (CC50) in data set [1] was at least 50 µM. Also, the concentration giving a half-maximal response (EC50) in data set [3] came to 0.01 µM; in data set [4] it was 6 µM. Further, the selectivity ratio in data set [5] was at least 8300.

`Cc1cc(C)c(-n2c(SCC(=O)Nc3cccnc3Cl)nc3cnccc32)c(C)c1` gave a cytotoxic concentration (CC50) in data set [1] of 22 µM. For the same compound, the EC50 in data set [2] is over 22 µM; in data set [3] it was over 22 µM; in data set [4], 1.7 µM. In addition, in data set [5], the selectivity ratio was found to be 12.

In data set [1], `COC(=O)c1ccc(NC(=O)CSc2nc3cccnc3n2-c2c(C)cc(C)cc2C)c(Br)c1` had a CC50 of 80 µM. Further, the concentration for a half-maximal effect (EC50) in data set [2] was over 80 µM; in data set [3], over 80 µM; in data set [4], 8.9 µM. Moreover, in data set [5], the selectivity ratio was determined as 9.

`Cc1cc(C)c(-n2c(SCC(=O)Nc3ccccc3[N+](=O)[O-])nc3cccnc32)c(C)c1` showed a cytotoxic concentration (CC50) in data set [1] of 39 µM. Further, the EC50 is over 39 µM in data set [2], over 39 µM in data set [3] and at least 6.7 µM in data set [4]. In data set [5], the selectivity ratio was at most 6.

On to `Cc1cc(C)c(-n2c(SCC(=O)Nc3ccc(C)cc3[N+](=O)[O-])nc3cnccc32)c(C)c1`, for which the half-maximal cytotoxic concentration (CC50) in data set [1] is 6.2 µM. Further, the EC50 in data set [2] is over 6.2 µM; in data set [3], over 6.2 µM; in data set [4], at least 1.2 µM. Besides, the selectivity ratio in data set [5] was at most 5.

`Cc1cc(C)c(-n2c(SCC(=O)Nc3ccccc3Br)nc3cccnc32)c(C)c1` displayed a half-maximal cytotoxic concentration (CC50) in data set [1] of 5.6 µM. In addition, the EC50 in data set [2] and in data set [4] was over 5.6 µM throughout. The selectivity ratio in data set [5] was under 1.

`CCOC(=O)c1ccc(NC(=O)CSc2nc3cccnc3n2-c2c(C)cc(C)cc2C)c(Br)c1` displayed a CC50 in data set [1] of 117 µM. The EC50 was over 117 µM in data set [2], over 117 µM in data set [3] and 9.9 µM in data set [4]. Further, the selectivity ratio in data set [5] is 12.

As for `Cc1cc(C)c(-n2c(SCC(=O)Nc3ccc(Cl)cc3Cl)nc3cnccc32)c(C)c1`, the CC50 in data set [1] came out at 140 µM. Moreover, the results for the 50% effective concentration (EC50) in data set [2], in data set [3] and in data set [4] were over 140 µM, over 140 µM and at least 1.1 µM, respectively. For the same compound, the selectivity ratio in data set [5] is at most 127.

On to `Cc1cc(C)c(-n2c(SCC(=O)Nc3ccc([N+](=O)[O-])cc3Cl)nc3cccnc32)c(C)c1`, for which the cytotoxic concentration (CC50) in data set [1] stood at 25 µM. In addition, the EC50 in data set [2] and in data set [4] was over 25 µM each time. Moreover, in data set [5], the selectivity ratio was under 1.

Compound `COC(=O)c1ccc(NC(=O)CSc2nc3cnccc3n2-c2c(C)cc(C)cc2C)c(Br)c1` registered a 50% cytotoxic concentration (CC50) in data set [1] of 27 µM. In addition, the values for the half-maximal effective concentration (EC50) in data set [2], in data set [3] and in data set [4] were over 27 µM, over 27 µM and at least 2.5 µM, respectively. Besides, the selectivity ratio in data set [5] is at most 11.
